In the library only some 2.9% were active in any assay of this set; here they are far more common.
Runt-CBFb FRET: inhibitors of RUNX1 Runt–CBFb binding, primary screen, biochemical, FRET, Cerulean-Runt, Venus-CBFb, uHTS. Runt-related transcription factor 1 (Homo sapiens) + Core-binding factor subunit beta …. Cerulean-Runt/Venus-CBFb FRET ratio 530/480, 1 h. inhibition, % at 20 µM. 220,000 compounds, 0.46% hits;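 active = inhibition over about 50% at 20 µM in the single-dose screen, limit read from the data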;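 also: 0% = DMSO wells and 100% = excess unlabeled CBFb competitor control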
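Measured by: fluorescence energy transfer, 422 nm excitation, 530/480 nm emission; test system: Cerulean-tagged RUNX1 Runt domain (FRET donor) fusion protein; buffer or medium: Tris pH 7.5 buffer with BSA; compound: one dose, 20 µM compound, 1% DMSO; times: two 1 h room-temperature incubations shielded from light; benchmarks: unlabeled CBFb 5 µM, positive control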
Runt-SMMHC FRET: inhibitors of RUNX1 Runt–CBFb-SMMHC binding, primary screen, biochemical, FRET, Cerulean-Runt, Venus-CBFb-SMMHC, uHTS; 220,000 compounds, 0.74% hits; Runt-related transcription factor 1 (Homo sapiens) + Core-binding factor subunit beta …; Cerulean-Runt/Venus-CBFb-SMMHC FRET ratio 530/480, 1 h; inhibition, % at 20 µM;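 active = mean inhibition across duplicate retests at 20 µM reaching about 50%, limit read from the data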;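 also: 0% = DMSO wells and 100% = wells with excess untagged CBFb-SMMHC; inhibitors lower the FRET ratio by blocking Runt binding to CBFb-SMMHC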
Hck-Nef inh: inhibitors of Nef-activated human Hck kinase, primary screen, biochemical, Z-Lyte FRET, 384-well, Hck-YEEI. Tyrosine-protein kinase HCK (Homo sapiens), P08631. Recombinant Hck-YEEI plus Nef, Z-Lyte FRET kinase assay. inhibition, % at 20 µM. 220,000 compounds, 0.68% hits. AID 463187, 2010;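 active = Hck-Nef kinase inhibition above about 50%, limit read from the data; inactive = inhibition below that limit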;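 also: 0% = DMSO with Hck plus Nef and 100% = Hck alone without Nef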
Target sequence (P08631 whole entry, looked up): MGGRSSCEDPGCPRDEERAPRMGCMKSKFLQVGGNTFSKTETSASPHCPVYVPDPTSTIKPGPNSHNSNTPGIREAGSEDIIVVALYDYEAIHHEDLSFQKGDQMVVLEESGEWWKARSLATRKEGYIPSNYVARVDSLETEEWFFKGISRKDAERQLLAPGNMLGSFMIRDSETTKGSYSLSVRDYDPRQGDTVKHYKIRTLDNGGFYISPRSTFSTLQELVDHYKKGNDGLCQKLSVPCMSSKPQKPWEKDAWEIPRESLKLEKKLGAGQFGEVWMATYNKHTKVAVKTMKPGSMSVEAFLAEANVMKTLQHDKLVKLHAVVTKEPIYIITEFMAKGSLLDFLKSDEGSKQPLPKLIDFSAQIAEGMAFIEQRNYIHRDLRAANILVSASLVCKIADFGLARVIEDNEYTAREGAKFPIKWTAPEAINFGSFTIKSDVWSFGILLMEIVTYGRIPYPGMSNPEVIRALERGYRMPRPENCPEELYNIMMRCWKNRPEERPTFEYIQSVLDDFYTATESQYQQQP
RBBP9 inh: human RBBP9 inhibitors, primary screen, biochemical, fluorescence polarization, FP-Rh probe, HTS; Serine hydrolase RBBP9 (Homo sapiens), O75884; recombinant RBBP9; inhibition, % at 7.94 µM; 220,000 compounds, 0.2% hits; AID 1515, 2009;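 active = inhibition above the campaign mean of all tested compounds plus 3 SD, cut at about 14% in these data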;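 also: plate controls were DMSO wells with RBBP9 for no effect and wells lacking RBBP9 protein for full effect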
Target sequence (O75884 whole entry, looked up): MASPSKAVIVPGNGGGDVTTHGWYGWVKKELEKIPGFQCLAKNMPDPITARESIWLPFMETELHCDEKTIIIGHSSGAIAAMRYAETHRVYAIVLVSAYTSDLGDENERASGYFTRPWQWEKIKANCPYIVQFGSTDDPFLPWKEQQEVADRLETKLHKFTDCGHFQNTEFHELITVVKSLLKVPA
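Measured by: FP readout at 525/598 nm; material: recombinant human RBBP9; also added: Serine-hydrolase probe FP-Rh, 375 nM pre-mixing; medium: Tris buffer pH 8.0, NaCl, Pluronic; replication: one well per compound; doses: one concentration, 7.94 µM nominal, 0.794% DMSO; timing: preincubation 30 min plus labeling 45 min at 25 °C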
RanGTP-Imp inh: inhibitors of RanGTP-importin-beta interaction, primary screen, biochemical, FRET, CFP-Ran, YFP-importin-beta, homogeneous; cell-free CFP-Ran/YFP-importin-beta FRET ratio; inhibition, % (test concentration not listed); 300,000 compounds, 1.1% hits; AID 2216, 2009; Ran GTPase (GTP-bound) - importin-beta complex;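 active = more than half of the replicate wells show a fall in the fluorescence ratio signal beyond about 16%, limit read from the data, passing the limit was not always enough; inconclusive = exactly half of the replicate wells pass the set limit; inactive = fewer than half of replicates pass the limit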;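 also: 0% = DMSO wells and 100% = Ran loaded with GDP instead of GTP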
M18AAP inhibitor: PfM18AAP inhibitors, malaria aminopeptidase, primary screen, biochemical, QFRET, recombinant enzyme. M18 aspartyl aminopeptidase (Plasmodium falciparum 3D7). 290,000 compounds, 1.2% hits. inhibition, % at 7.35 µM. H-Glu-NHMec fluorogenic cleavage;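 active = inhibition above the campaign mean inhibition over all tested compounds plus 3 SD, cut at about 28% in these data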;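 also: 0% = plate median of test compound wells and 100% = 2 mM ZnCl2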
* = called active by the depositor.

How did O=c1[nH]c(=O)n(Cc2ccccc2)c(O)c1/C=C1\C=Nc2ccccc21 do in these assays?
Runt-CBFb FRET: 39; Runt-SMMHC FRET: 93*; Hck-Nef inh: 0; RBBP9 inh: -13; RanGTP-Imp inh: 0; M18AAP inhibitor: 9

How did C[C@]12CC3CC(N)(C1)C[C@@](C)(C3)C2 do in these assays?
RanGTP-Imp inh: -3

What do the screens show for `Cc1cc(OCC(=O)N2CCC(C(=O)O)CC2)c2c3c(c(=O)oc2c1)CCCC3`?
RanGTP-Imp inh: -4; M18AAP inhibitor: 1

How did CCc1nc2ccccc2c(=O)n1-c1ccccc1OC do in these assays?
RanGTP-Imp inh: 3; M18AAP inhibitor: -7

Results for CCn1c(O)c(/C=N/NC(=O)c2ccncc2)c(=O)[nH]c1=S ?
Runt-CBFb FRET: 28; Runt-SMMHC FRET: 82*; Hck-Nef inh: 7; RBBP9 inh: -12; RanGTP-Imp inh: 5; M18AAP inhibitor: 7

Results for O=C1NC(c2cccnc2)Nc2sc3c(c21)CCCC3 (configuration not stated) ?
Runt-CBFb FRET: 9; Runt-SMMHC FRET: 0; Hck-Nef inh: 0; RBBP9 inh: -4; RanGTP-Imp inh: -4; M18AAP inhibitor: 31*

Results for Cc1nc2ccc(Cl)cc2c(=O)n1-c1ccccc1Cl ?
RanGTP-Imp inh: 3; M18AAP inhibitor: -7

How did Cc1ccc2c(c1)c(=O)c1c3n2CCN(CC2CO2)C3CC1 (configuration not stated) do in these assays?
Runt-CBFb FRET: 4; Runt-SMMHC FRET: 11; Hck-Nef inh: 6; RBBP9 inh: 3; RanGTP-Imp inh: 29*; M18AAP inhibitor: 2

What do the screens show for `CCC(C)n1c(O)c(/C=N/NC(=O)c2ccncc2)c(=O)[nH]c1=S` (configuration not stated)?
Runt-CBFb FRET: 44; Runt-SMMHC FRET: 77*; Hck-Nef inh: 10; RBBP9 inh: -12; RanGTP-Imp inh: -2; M18AAP inhibitor: 5

How did CCn1c(O)c(/C=N/NC(=O)c2ccccc2)c(=O)n(CC)c1=S do in these assays?
Runt-CBFb FRET: 36; Runt-SMMHC FRET: 70*; Hck-Nef inh: 10; RBBP9 inh: -2; RanGTP-Imp inh: 11; M18AAP inhibitor: -8

Results for O=C(c1ccccc1)N1CCC2(CC1)OCCO2 ?
Runt-CBFb FRET: 0; Runt-SMMHC FRET: -1; Hck-Nef inh: 4; RBBP9 inh: -9; RanGTP-Imp inh: 2; M18AAP inhibitor: 5

How did ClCCN1CCN(c2ccnc3cc(Cl)ccc23)CC1 do in these assays?
RanGTP-Imp inh: 2; M18AAP inhibitor: 2

How did CCCCCn1c(=O)c(C(=O)Nc2ccccc2)c(O)c2ccccc21 do in these assays?
RanGTP-Imp inh: 4; M18AAP inhibitor: 3

Results for CC(C)c1ccc(-n2c(O)c(/C=N/NC(=O)c3ccccc3O)c(=O)[nH]c2=S)cc1 ?
Runt-CBFb FRET: 21; Runt-SMMHC FRET: 59*; Hck-Nef inh: 7; RBBP9 inh: -3; RanGTP-Imp inh: 3; M18AAP inhibitor: 6

What do the screens show for `O=C(CCC(=O)N1CCOc2ccc(Cl)cc21)N1CCC2(CC1)OCCO2`?
RanGTP-Imp inh: 0; M18AAP inhibitor: 0

How did S=P(Nn1cnnc1)(c1ccc(Br)cc1)c1ccc(Br)cc1 do in these assays?
Runt-CBFb FRET: -1; Runt-SMMHC FRET: -2; Hck-Nef inh: 15; RBBP9 inh: -7; RanGTP-Imp inh: 4; M18AAP inhibitor: 29*

How did O=C(N/N=C/c1c(O)n(CCc2ccccc2)c(=O)[nH]c1=O)c1ccccc1 do in these assays?
Runt-CBFb FRET: 1; Runt-SMMHC FRET: 3; Hck-Nef inh: 13; RBBP9 inh: -1; RanGTP-Imp inh: -3; M18AAP inhibitor: 1

What do the screens show for `CCc1c(C)nc(N)nc1N1N=C1SC(C(C)=O)C(C)=O`?
Runt-CBFb FRET: 8; Runt-SMMHC FRET: -4; Hck-Nef inh: 20; RBBP9 inh: -1; RanGTP-Imp inh: -3; M18AAP inhibitor: 11

What do the screens show for `O=C(N/N=C/c1c(O)n(C2CCCCC2)c(=S)[nH]c1=O)c1ccccc1O`?
RanGTP-Imp inh: 13; M18AAP inhibitor: 11

How did Nc1c(C(=O)NCCN2CCOCC2)c2nc3ccccc3nc2n1Cc1ccccc1 do in these assays?
Runt-CBFb FRET: 78*; Runt-SMMHC FRET: 81*; Hck-Nef inh: 95*; RBBP9 inh: 4; RanGTP-Imp inh: 63*; M18AAP inhibitor: 28

How did O=C(NC1(C(F)(F)F)Oc2ccc(Cl)cc2O1)N1CCC2(CC1)OCCO2 (configuration not stated) do in these assays?
Runt-CBFb FRET: 26; Runt-SMMHC FRET: 19; Hck-Nef inh: 7; RBBP9 inh: -1; RanGTP-Imp inh: inconclusive; M18AAP inhibitor: 98*

How did O=[N+]([O-])NC1=NCCN1Cc1ccc(Cl)nc1 do in these assays?
RanGTP-Imp inh: 0; M18AAP inhibitor: -8

What do the screens show for `CNC(=O)Oc1cccc(-c2cn3cc(OC(=O)NC)ccc3n2)c1`?
Runt-CBFb FRET: -1; Runt-SMMHC FRET: -33; Hck-Nef inh: 6; RBBP9 inh: -5; M18AAP inhibitor: 31*

Results for CCC(C)n1c(O)c(/C=N/Nc2ccccc2)c(=O)[nH]c1=S (configuration not stated) ?
Runt-CBFb FRET: 13; Runt-SMMHC FRET: -1; Hck-Nef inh: -2; RBBP9 inh: -4; RanGTP-Imp inh: 1; M18AAP inhibitor: 7

How did CCC(=Nc1cc(OC)ccc1OC)c1c(O)[nH]c(=O)[nH]c1=O do in these assays?
Runt-CBFb FRET: 3; Runt-SMMHC FRET: 2; Hck-Nef inh: 2; RBBP9 inh: 4; RanGTP-Imp inh: 0; M18AAP inhibitor: 29*

Results for CN1CCN(c2c(C#N)c(C(F)(F)F)nn2C)CC1 ?
Runt-CBFb FRET: 81*; Runt-SMMHC FRET: -4; Hck-Nef inh: -20; RBBP9 inh: 2; RanGTP-Imp inh: inconclusive; M18AAP inhibitor: -14

Results for C[n+]1c(-c2ccccc2)c2cc(N)ccc2c2ccc(N)cc21 ?
RanGTP-Imp inh: 3; M18AAP inhibitor: 34*

Bioassay records from PubChem BioAssay.
